Assay results from ChEMBL document CHEMBL1122008, “Lipophilic 5'-(alkyl phosphate) esters of 1-beta-D-arabinofuranosylcytosine and its N4-acyl and 2,2'-anhydro-3'-O-acyl derivatives as potential prodrugs” (1982).

Experiments:
Assay type in all cases: functional
Mus musculus [1] = test: Antitumor activity against L1210/ara-C leukemia in mice (Average weight per mouse on day 1.) at the dose of 640 mg/kg
Method in brief: (§1)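 Male B6D2F1J mice, groups of 5–9, inoculated ip with 10^5 L1210/ara-C cells on day 0. Dosing began day 1 on a qd×5 or q4d(2,6) schedule. Ara-C was given in sterile water, the n-butyl phosphate ester in 0.05 M pH 7.4 potassium phosphate buffer, and others as suspensions in 0.4% Tween 80/0.5% CMC/0.9% benzyl alcohol/0.9% saline. Mice were weighed on days 1 and 7; 7-day change given in g and %.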

Mus musculus [2] = test: Antitumor activity against L1210 leukemia in mice (Average weight per mouse on day 1.) at the dose of 320 mg/kg
Method in brief: (§2)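 Male B6D2F1J mice (5–9 per group) received 10^5 L1210 cells i.p. on day 0 and drug from day 1, given qd×5 or q4d(2,6). Vehicles were sterile water, 0.05 M potassium phosphate pH 7.4, or 0.4% Tween 80/0.5% CMC/0.9% benzyl alcohol/0.9% saline. Read-out is average body weight per mouse (g) on day 1.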

Mus musculus [3] = test: Antitumor activity against L1210 leukemia in mice (Average weight per mouse on day 1.) at the dose of 160 mg/kg; method in brief: as §2
Mus musculus [4] = test: Antitumor activity against L1210 leukemia in mice (Average 7-day weight change (%)) at the dose of 640 mg/kg
Method in brief: (§3)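 Male B6D2F1J mice, groups of five to nine, inoculated ip with 10^5 L1210 cells on day 0. Drug treatment started day 1 on qd×5 or q4d(2,6) schedule. Vehicles: ara-C in sterile water; the n-butyl phosphate ester in 0.05 M pH 7.4 potassium phosphate buffer; others as suspensions in 0.4% Tween 80/0.5% low-density CMC/0.9% benzyl alcohol/0.9% saline. Mice weighed days 1 and 7; 7-day weight change given as g/mouse and %.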

Mus musculus [5] = test: Antitumor activity against L1210 leukemia in mice (Average 7-day weight change) at the dose of 640 mg/kg
Method in brief: (§4)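 Male B6D2F1J mice in groups of five to nine were inoculated i.p. with 10^5 L1210 cells on day 0. Dosing began on day 1 on a qd×5 or q4d(2,6) schedule. The vehicle was sterile water, pH 7.4 0.05 M potassium phosphate buffer, or a saline suspension with 0.4% Tween 80, 0.5% CMC and 0.9% benzyl alcohol. Mice were weighed on days 1 and 7; read-out is average weight change per mouse.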

Mus musculus [6] = test: Antitumor activity against L1210 leukemia in mice (Average 7-day weight change (%)) at the dose of 160 mg/kg; method in brief: as §3
Mus musculus [7] = test: Antitumor activity against L1210/ara-C leukemia in mice (Average 7-day weight change) at the dose of 160 mg/kg
Method in brief: (§5)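 Male B6D2F1J mice (5–9 per group) were given 10^5 L1210/ara-C cells i.p. on day 0, with treatment from day 1 on qd×5 or q4d(2,6). Vehicles were sterile water, pH 7.4 0.05 M phosphate buffer, or a Tween 80/CMC/benzyl alcohol saline suspension. Weights were taken on days 1 and 7; change is expressed in g/mouse and as a percentage.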

Mus musculus [8] = test: Antitumor activity against L1210 leukemia in mice (Average 7-day weight change) at the dose of 320 mg/kg; method in brief: as §3
Mus musculus [9] = test: Antitumor activity against L1210 leukemia in mice (Average 7-day weight change (%)) at the dose of 80 mg/kg; method in brief: as §3
Mus musculus [10] = test: Antitumor activity against L1210/ara-C leukemia in mice (Average 7-day weight change) at the dose of 80 mg/kg; method in brief: as §1
Mus musculus [11] = test: Antitumor activity against L1210/ara-C leukemia in mice (Average 7-day weight change (%)) at the dose of 640 mg/kg; method in brief: as §5
Mus musculus [12] = test: Antitumor activity against L1210 leukemia in mice (Average weight per mouse on day 1.) at the dose of 80 mg/kg; method in brief: as §2
Mus musculus [13] = test: Antitumor activity against L1210/ara-C leukemia in mice (Percent increase in life span.) at the dose of 80 mg/kg
Method in brief: (§6)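 Same protocol as the L1210 assay, but with 10^5 kinase-deficient L1210/ara-C cells inoculated ip into male B6D2F1J mice (groups of 5–9) on day 0. Treatment begins day 1, qd×5 or q4d(2,6). %ILS = (T/C − 1)×100 using median survival times of treated and control groups. Body weight recorded days 1 and 7.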

Mus musculus [14] = test: Antitumor activity against L1210 leukemia in mice (Average 7-day weight change (%)) at the dose of 320 mg/kg; method in brief: as §3
Mus musculus [15] = test: Antitumor activity against L1210 leukemia in mice (Percent increase in life span.) at the dose of 320 mg/kg
Method in brief: (§7)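 Male B6D2F1J mice, groups of 5–9, inoculated ip with 10^5 L1210 cells on day 0. Dosing starts day 1 on a qd×5 or q4d(2,6) schedule. Vehicles are sterile water, pH 7.4 0.05 M potassium phosphate buffer, or 0.4% Tween 80/0.5% CMC/0.9% benzyl alcohol/0.9% saline. %ILS = (T/C − 1)×100 from median survival. Weights taken days 1 and 7.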

Mus musculus [16] = test: Antitumor activity against L1210/ara-C leukemia in mice (Average 7-day weight change (%)) at the dose of 160 mg/kg; method in brief: as §5
Mus musculus [17] = test: Antitumor activity against L1210/ara-C leukemia in mice (Average weight per mouse on day 1.) at the dose of 160 mg/kg; method in brief: as §1
Mus musculus [18] = test: Antitumor activity against L1210 leukemia in mice (Percent increase in life span.) at the dose of 80 mg/kg; settings: L1210, dose 80 mg/kg; method in brief: as §7
Mus musculus [19] = test: Antitumor activity against L1210 leukemia in mice (Percent increase in life span.) at the dose of 640 mg/kg; method in brief: as §7
Mus musculus [20] = test: Antitumor activity against L1210/ara-C leukemia in mice (Average 7-day weight change) at the dose of 320 mg/kg; method in brief: as §5
B16 = test: Growth inhibition of B16 mouse melanoma cells in culture was determined; settings: read-out: ID50 (the source's name)
Method in brief: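 B16 mouse melanoma monolayers in McCoy's 5A with 10% whole fetal calf serum, streptomycin and penicillin, 37 °C, 5% CO2. Drugs were dissolved in 0.05 M pH 7.4 potassium phosphate buffer or Me2SO and dosed at regularly spaced concentrations, generally 10^-7 to 10^-3 M. Cells were counted after 48 h; ID50 versus untreated controls was read from dose–response curves, triplicate.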

Mus musculus [21] = test: Antitumor activity against L1210/ara-C leukemia in mice (Average 7-day weight change (%)) at the dose of 80 mg/kg; method in brief: as §5
Mus musculus [22] = test: Antitumor activity against L1210 leukemia in mice (Average weight per mouse on day 1.) at the dose of 640 mg/kg; method in brief: as §2
Mus musculus [23] = test: Antitumor activity against L1210/ara-C leukemia in mice (Average 7-day weight change (%)) at the dose of 320 mg/kg; method in brief: as §5
Mus musculus [24] = test: Antitumor activity against L1210/ara-C leukemia in mice (Percent increase in life span.) at the dose of 160 mg/kg; method in brief: as §6
Mus musculus [25] = test: Antitumor activity against L1210 leukemia in mice (Average 7-day weight change) at the dose of 160 mg/kg; method in brief: as §3
L1210 = test: Growth inhibition of cultured L1210 mouse leukemia cells was determined; settings: read-out: ID50 (the source's name)
Method in brief: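 L1210 mouse leukemia cells in suspension in Eagle's MEM with 15% whole (non-dialyzed, non-heat-inactivated) fetal calf serum, antibiotics and 0.05 mM 2-mercaptoethanol, 37 °C, 5% CO2. Drugs in pH 7.4 phosphate buffer or Me2SO, generally 10^-7 to 10^-3 M. Coulter cell counts at 48 h; ID50 relative to untreated controls from dose–response curves, triplicate.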

Mus musculus [26] = test: Antitumor activity against L1210/ara-C leukemia in mice (Average weight per mouse on day 1.) at the dose of 80 mg/kg; method in brief: as §1
Mus musculus [27] = test: Antitumor activity against L1210 leukemia in mice (Average 7-day weight change) at the dose of 80 mg/kg; method in brief: as §4
Mus musculus [28] = test: Antitumor activity against L1210/ara-C leukemia in mice (Percent increase in life span.) at the dose of 640 mg/kg; method in brief: as §6
Mus musculus [29] = test: Antitumor activity against L1210/ara-C leukemia in mice (Percent increase in life span.) at the dose of 320 mg/kg; method in brief: as §6
Mus musculus [30] = test: Antitumor activity against L1210/ara-C leukemia in mice (Average 7-day weight change) at the dose of 640 mg/kg; method in brief: as §1
Mus musculus [31] = test: Antitumor activity against L1210 leukemia in mice (Percent increase in life span.) at the dose of 160 mg/kg; method in brief: as §7

`CCCCOP(=O)(O)OC[C@H]1O[C@@H](n2ccc(N)nc2=O)[C@@H](O)[C@@H]1O` gave an Average weight (Mus musculus [1]) of 22.6 g mouse-1, an Average weight (Mus musculus [2]) of 22.4 g mouse-1 and an Average weight (Mus musculus [3]) of 23.6 g mouse-1. For the same compound, the Weight change (Mus musculus [4]) was 1%, the Weight change (Mus musculus [5]) was 0.2 g mouse-1 and the Weight change (Mus musculus [6]) was 4%. It also gave a Weight change (Mus musculus [7]) of 3.6 g mouse-1, a Weight change (Mus musculus [8]) of 0.6 g mouse-1 and a Weight change (Mus musculus [9]) of 10%. The Weight change (Mus musculus [10]) was 3 g mouse-1, the Weight change (Mus musculus [11]) was 0% and the Average weight (Mus musculus [12]) was 22 g mouse-1. For the same compound, the ILS at 80 mg/kg (Mus musculus [13]) was 0%, the Weight change (Mus musculus [14]) was 3% and the ILS at 320 mg/kg (Mus musculus [15]) was 87%. For the same compound, the Weight change (Mus musculus [16]) was 16%, the Average weight (Mus musculus [17]) was 22.2 g mouse-1 and the ILS at 80 mg/kg (Mus musculus [18]) was 37%. The ILS at 640 mg/kg (Mus musculus [19]) was 87%, the Weight change (Mus musculus [20]) was 1 g mouse-1 and the IC50 (B16) was 130 µM. It also gave a Weight change (Mus musculus [21]) of 13%, an Average weight (Mus musculus [22]) of 22.8 g mouse-1 and a Weight change (Mus musculus [23]) of 5%. For the same compound, the ILS at 160 mg/kg (Mus musculus [24]) was 0%, the Weight change (Mus musculus [25]) was 1 g mouse-1 and the IC50 (L1210) was 7.5 µM. For the same compound, the Average weight (Mus musculus [26]) was 23.4 g mouse-1, the Weight change (Mus musculus [27]) was 2.6 g mouse-1 and the ILS at 640 mg/kg (Mus musculus [28]) was -13%. The ILS at 320 mg/kg (Mus musculus [29]) was 0%, the Weight change (Mus musculus [30]) was 0.2 g mouse-1 and the ILS at 160 mg/kg (Mus musculus [31]) was 50%.
